Experimental data as given in ChEMBL document CHEMBL1131297, “N-(2-Benzoylphenyl)-L-tyrosine PPARgamma agonists. 3. Structure-activity relationship and optimization of the N-aryl substituent” (J Med Chem, 1998).
≈ marks a conversion by molar mass, not a printed value.

Columns and labels:
[1] = target: T1, Peroxisome proliferator-activated receptor gamma (Homo sapiens, UniProt P37231); assay: in vitro agonist activity against peroxisome proliferator activated receptor-gamma (PPAR-gamma), using alkaline phosphatase activity transactivator assay; assay type: functional
T1 sequence (P37231 whole entry): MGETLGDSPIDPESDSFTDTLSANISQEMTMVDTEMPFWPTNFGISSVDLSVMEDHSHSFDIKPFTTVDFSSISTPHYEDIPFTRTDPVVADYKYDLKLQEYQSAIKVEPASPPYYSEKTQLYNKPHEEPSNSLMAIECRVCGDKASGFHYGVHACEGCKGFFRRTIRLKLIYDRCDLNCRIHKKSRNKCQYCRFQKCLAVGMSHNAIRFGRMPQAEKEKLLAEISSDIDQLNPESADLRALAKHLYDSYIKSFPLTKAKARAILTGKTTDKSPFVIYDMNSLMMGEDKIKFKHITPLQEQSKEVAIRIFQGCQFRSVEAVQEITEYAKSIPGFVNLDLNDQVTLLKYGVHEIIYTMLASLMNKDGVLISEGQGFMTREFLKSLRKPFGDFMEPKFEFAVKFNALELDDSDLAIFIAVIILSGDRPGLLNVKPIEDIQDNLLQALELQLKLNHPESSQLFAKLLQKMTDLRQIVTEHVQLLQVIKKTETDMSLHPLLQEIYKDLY

[2] = target: T1, Peroxisome proliferator-activated receptor gamma; assay: Binding affinity against peroxisome proliferator activated receptor gamma (PPAR-gamma)
[3] = Solubility in phosphate buffer at pH 7.4.; assay type: physicochemical
Summary of the method: (§1)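 Solubility in 0.06 M phosphate buffer, pH 7.4, in temperature-controlled shaking water baths. Samples were drawn, passed through a 0.22-µm filter, diluted in water/acetonitrile (60:40), and quantified by HPLC on a phenyl reverse-phase column. Reported in mg/mL.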

Rattus norvegicus [4] = organism: Rattus norvegicus; assay: Compound was tested for Antihyperlipidemic activity, activity is expressed as percent reduction of Triglycerides; assay type: functional
Summary of the method: (§2)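 Nine-week-old male Zucker diabetic fatty rats, n = 8/group, baseline-matched for plasma glucose. The highest test dose was given twice daily by oral gavage for 17 days. Tail-vein blood was drawn on days 0, 3, 7 and 17 for plasma glucose, insulin, triglycerides and NEFAs. The value is mean ± SEM percent reduction versus vehicle controls on day 17.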

Rattus norvegicus [5] = assay: Compound was tested in vivo for Antihyperglycemic activity in diabetic rats, activity is expressed as percent reduction of HbA-1c; assay type: functional
Summary of the method: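 Male ZDF rats, nine weeks old, 8 per group, were matched at baseline on plasma glucose. They were dosed orally by gavage twice daily for 17 days at the maximum test dose. Glycosylated hemoglobin was measured on day 17. Data are mean ± SEM percent reduction relative to the vehicle control group.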

Rattus norvegicus [6] = organism: Rattus norvegicus; assay: Compound was tested for Antihyperlipidemic activity, activity is expressed as percent reduction of NEFAs; assay type: functional; summary of the method: as §2
Rattus norvegicus [7] = assay: Compound was tested in vivo for Antihyperglycemic activity in diabetic rats, activity is expressed as percent reduction of plasma glucose; assay type: functional; summary of the method: as §2
[8] = Solubility in simulated gastric fluid.; assay type: physicochemical; settings: read-out: S
Summary of the method: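 Solubility in simulated gastric fluid, pH 1.2, in temperature-controlled shaking water baths. Samples were drawn, passed through a 0.22-µm filter, diluted in water/acetonitrile (60:40), and quantified by HPLC on a phenyl reverse-phase column.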

[9] = target: T1, Peroxisome proliferator-activated receptor gamma; assay: The compound was tested functionally in vitro for inducing 50% of the maximum alkaline phosphatase activity (Transactivation) against Peroxisome proliferator activated receptor gamma; assay type: functional
[10] = target: T1, Peroxisome proliferator-activated receptor gamma; assay: The compound was tested in vitro for inhibiting the 50% binding of Peroxisome proliferator activated receptor gamma
Summary of the method: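 Radioligand competition binding to the human PPARγ ligand-binding domain. IC50 is the concentration inhibiting 50% of specific radioligand binding. Apparent Ki = IC50/(1 + [L]/Kd), where [L] is the radioligand concentration and Kd its dissociation constant. Reported as pKi (−log Ki).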

[11] = Solubility in pH 7.4 Phosphate buffer; assay type: physicochemical; summary of the method: as §1

Compound | EC50 [1] | Ki [2] | further results
CN(CCOc1ccc(CC(Nc2ccsc2C(=O)c2ccccc2)C(=O)O)cc1)c1nc2ccccc2o1 (configuration not stated) | 0.012 µM | 0.00977 µM | 
Cc1oc(-c2ccccc2)nc1CCOc1ccc(CC(Nc2ccccc2C(=O)c2cccc(CO)c2)C(=O)O)cc1 (configuration not stated) | 0.0245 µM | 0.00339 µM | solubility [3]: 1340 µg/mL (≈ 2320 µM)
CSc1nc(NC(Cc2ccc(OCCN(C)c3nc4ccccc4o3)cc2)C(=O)O)c(C(=O)c2ccccc2)s1 (configuration not stated) | 4.07 µM | 0.0427 µM | 
COc1ccc(C(=O)c2ccccc2NC(Cc2ccc(OCCN(C)c3nc4ccccc4o3)cc2)C(=O)O)cc1 (configuration not stated) | 0.0324 µM | 0.00562 µM | 
CN(CCOc1ccc(CC(Nc2ccccc2C(=O)c2cccs2)C(=O)O)cc1)c1nc2ccccc2o1 (configuration not stated) | 0.0457 µM | 0.00275 µM | 
Cc1ccc(C(=O)c2ccccc2NC(Cc2ccc(OCCN(C)c3nc4ccccc4o3)cc2)C(=O)O)cc1 (configuration not stated) | 0.00851 µM | 0.00282 µM | 
COC(=O)c1ccccc1N[C@@H](Cc1ccc(OCCc2nc(-c3ccccc3)oc2C)cc1)C(=O)O [GW7845] |  |  | Reduction (Rattus norvegicus [4]): 82%; Reduction (Rattus norvegicus [5]): 40%; Reduction (Rattus norvegicus [6]): 87%; Reduction (Rattus norvegicus [7]): 67%; solubility [8]: < 2 µg/mL; solubility [3]: 300 µg/mL (≈ 599 µM)
Cc1oc(-c2ccccc2)nc1CCOc1ccc(CC(Nc2ccccc2C(=O)c2cccc(N)c2)C(=O)O)cc1 (configuration not stated) | 0.00891 µM | 0.00324 µM | solubility [8]: 3 µg/mL (≈ 5.34 µM); solubility [3]: 525 µg/mL (≈ 935 µM)
CN(CCOc1ccc(CC(Nc2ccccc2C(=O)c2cccc(C(F)(F)F)c2)C(=O)O)cc1)c1nc2ccccc2o1 (configuration not stated) | 0.0117 µM | 0.00263 µM | 
CN(CCOc1ccc(CC(Nc2ccccc2C(=O)C2CCCC2)C(=O)O)cc1)c1nc2ccccc2o1 (configuration not stated) | 0.0182 µM | 0.00646 µM | 
Cc1oc(-c2ccccc2)nc1CCOc1ccc(CC(Nc2ccccc2C(=O)OC(C)C)C(=O)O)cc1 (configuration not stated) | 0.000575 µM | 0.000977 µM | 
CN(CCOc1ccc(CC(Nc2ccccc2C(=O)c2ccccc2C(F)(F)F)C(=O)O)cc1)c1nc2ccccc2o1 (configuration not stated) | 0.0398 µM | 0.00269 µM | 
CN(CCOc1ccc(CC(Nc2ccccc2C(=O)c2ccc(-c3ccccc3)cc2)C(=O)O)cc1)c1nc2ccccc2o1 (configuration not stated) |  |  | EC50 [9]: 0.024 µM; Ki [10]: 0.049 µM
CN(CCOc1ccc(CC(Nc2ccccc2C(=O)c2cccc3ccccc23)C(=O)O)cc1)c1nc2ccccc2o1 (configuration not stated) |  |  | EC50 [9]: 0.0851 µM; Ki [10]: 0.00324 µM
CN(CCOc1ccc(CC(Nc2ccccc2C(=O)c2ccsc2)C(=O)O)cc1)c1nc2ccccc2o1 (configuration not stated) | 0.0631 µM | 0.00234 µM | 
CCCOC(=O)c1ccccc1NC(Cc1ccc(OCCc2nc(-c3ccccc3)oc2C)cc1)C(=O)O (configuration not stated) | 0.000302 µM | 0.0024 µM | 
Cc1oc(-c2ccccc2)nc1CCOc1ccc(CC(Nc2ccccc2C(=O)N(C)C)C(=O)O)cc1 (configuration not stated) | 0.562 µM | 0.251 µM | 
CN(CCOc1ccc(CC(Nc2sccc2C(=O)c2ccccc2)C(=O)O)cc1)c1nc2ccccc2o1 (configuration not stated) | 0.038 µM | 0.0234 µM | 
Cc1oc(-c2ccccc2)nc1CCOc1ccc(CC(Nc2ccccc2C(=O)c2ccc(CN(C)C)cc2)C(=O)O)cc1 (configuration not stated) | 0.407 µM | 0.0155 µM | 
CN(CCOc1ccc(CC(Nc2cscc2C(=O)c2ccccc2)C(=O)O)cc1)c1nc2ccccc2o1 (configuration not stated) | 0.00832 µM | 0.00257 µM | 
Cc1oc(-c2ccccc2)nc1CCOc1ccc(CC(Nc2ccccc2C(=O)c2ccc(CO)cc2)C(=O)O)cc1 (configuration not stated) | 0.0174 µM | 0.00417 µM | solubility [8]: 22 µg/mL (≈ 38.2 µM); solubility [3]: 75 µg/mL (≈ 130 µM)
Cc1ccc(NC(Cc2ccc(OCCN(C)c3nc4ccccc4o3)cc2)C(=O)O)c(C(=O)c2ccccc2)c1 (configuration not stated) | 0.229 µM | 0.0135 µM | 
Cc1oc(-c2ccccc2)nc1CCOc1ccc(C[C@H](Nc2ccccc2C(=O)c2ccccc2)C(=O)O)cc1 [FARGLITAZAR] |  |  | solubility [8]: < 1 µg/mL; solubility [11]: < 1 µg/mL
CN(CCOc1ccc(C[C@@H](Nc2ccccc2C(=O)C2CCCCC2)C(=O)O)cc1)c1nc2ccccc2o1 | > 10 µM | 1.55 µM | 

Compound | EC50 [1] | Ki [2] | further results
Cc1oc(-c2ccccc2)nc1CCOc1ccc(CC(Nc2ccccc2C(=O)c2cccnc2)C(=O)O)cc1 (configuration not stated) | 0.00148 µM | 0.000933 µM | solubility [8]: 18 µg/mL (≈ 32.9 µM); solubility [3]: 55 µg/mL (≈ 100 µM)
Cc1oc(-c2ccccc2)nc1CCOc1ccc(CC(Nc2ccccc2C(=O)c2ccc(C(=O)O)cc2)C(=O)O)cc1 (configuration not stated) | 7.59 µM | 0.646 µM | 
CCOC(=O)c1ccccc1NC(Cc1ccc(OCCc2nc(-c3ccccc3)oc2C)cc1)C(=O)O (configuration not stated) | 0.000912 µM | 0.00302 µM | 
Cc1oc(-c2ccccc2)nc1CCOc1ccc(CC(Nc2ccccc2C(=O)O)C(=O)O)cc1 (configuration not stated) | 4.9 µM | > 3.16 µM | 
COc1cccc(C(=O)c2ccccc2NC(Cc2ccc(OCCN(C)c3nc4ccccc4o3)cc2)C(=O)O)c1 (configuration not stated) | 0.117 µM | 0.00229 µM | 
CN(CCOc1ccc(CC(Nc2ccccc2C(=O)C2CCCCCC2)C(=O)O)cc1)c1nc2ccccc2o1 (configuration not stated) | 0.00776 µM | 0.0398 µM | 
CN(CCOc1ccc(CC(Nc2ccc(Cl)cc2C(=O)c2ccccc2)C(=O)O)cc1)c1nc2ccccc2o1 (configuration not stated) | 0.0891 µM | 0.00871 µM | 
CNC(=O)c1ccccc1NC(Cc1ccc(OCCc2nc(-c3ccccc3)oc2C)cc1)C(=O)O (configuration not stated) | 0.0324 µM | 0.0155 µM | 
COc1ccccc1C(=O)c1ccccc1NC(Cc1ccc(OCCN(C)c2nc3ccccc3o2)cc1)C(=O)O (configuration not stated) | 0.038 µM |  | 
Cc1oc(-c2ccccc2)nc1CCOc1ccc(CC(Nc2ccccc2C(=O)c2cccc(C(=O)O)c2)C(=O)O)cc1 (configuration not stated) | 0.209 µM | 0.813 µM | 
CN(CCOc1ccc(CC(Nc2ccccc2C(=O)c2cccc(OCc3ccccc3)c2)C(=O)O)cc1)c1nc2ccccc2o1 (configuration not stated) |  |  | EC50 [9]: 0.741 µM; Ki [10]: 0.0537 µM
CN(CCOc1ccc(CC(Nc2ccccc2C(=O)c2ccc(OCc3ccccc3)cc2)C(=O)O)cc1)c1nc2ccccc2o1 (configuration not stated) | 0.759 µM | 0.0661 µM | 
Cc1cccc(C(=O)c2ccccc2NC(Cc2ccc(OCCN(C)c3nc4ccccc4o3)cc2)C(=O)O)c1 (configuration not stated) | 0.0166 µM | 0.00269 µM | 
CN(CCOc1ccc(CC(Nc2ccccc2C(=O)c2ccc(C(F)(F)F)cc2)C(=O)O)cc1)c1nc2ccccc2o1 (configuration not stated) | 0.024 µM | 0.00513 µM | 
Cc1oc(-c2ccccc2)nc1CCOc1ccc(C[C@@H](Nc2ccccc2C(=O)C2CCCCC2)C(=O)O)cc1 | 0.0151 µM | 0.191 µM | solubility [8]: 2 µg/mL (≈ 3.62 µM); solubility [3]: 52 µg/mL (≈ 94.1 µM)
CN(CCOc1ccc(CC(Nc2ccncc2C(=O)c2ccccc2)C(=O)O)cc1)c1nc2ccccc2o1 (configuration not stated) | 9.33 µM | 0.155 µM | 
Cc1ccccc1C(=O)c1ccccc1NC(Cc1ccc(OCCN(C)c2nc3ccccc3o2)cc1)C(=O)O (configuration not stated) | 0.00933 µM |  | 
Cc1oc(-c2ccccc2)nc1CCOc1ccc(CC(Nc2ccccc2C(=O)c2cccc(CN(C)C)c2)C(=O)O)cc1 (configuration not stated) | 0.417 µM |  | solubility [8]: 9 µg/mL (≈ 14.9 µM); solubility [3]: 9 µg/mL (≈ 14.9 µM)
Cc1oc(-c2ccccc2)nc1CCOc1ccc(CC(Nc2ccccc2C(=O)c2ccncc2)C(=O)O)cc1 (configuration not stated) | 0.000912 µM |  | solubility [8]: 87 µg/mL (≈ 159 µM); solubility [3]: 1150 µg/mL (≈ 2100 µM)
CN(CCOc1ccc(C[C@H](Nc2ccccc2C(=O)C2CCCCC2)C(=O)O)cc1)c1nc2ccccc2o1 | 0.00288 µM | 0.00407 µM | 
Cc1c(C)c2c(c(C)c1O)CCC(C)(COc1ccc(CC3SC(=O)NC3=O)cc1)O2 (configuration not stated) [TROGLITAZONE] |  |  | Reduction (Rattus norvegicus [4]): 85%; Reduction (Rattus norvegicus [5]): 35%; Reduction (Rattus norvegicus [6]): 81%; Reduction (Rattus norvegicus [7]): 59%
Cc1oc(-c2ccccc2)nc1CCOc1ccc(C[C@H](Nc2ccccc2C(=O)C2CCCCC2)C(=O)O)cc1 | 0.000282 µM |  | 
CN(CCOc1ccc(CC(Nc2ccccc2C(=O)c2ccccc2)C(=O)O)cc1)c1nc2ccccc2o1 (configuration not stated) |  | 0.00148 µM | 
